Measured values from different studies.
Protocols differ between the studies behind these lines.
DRD3: D(3) dopamine receptor (DRD3, Homo sapiens, UniProt P35462)
CA12: Carbonic anhydrase 12 (CA12, Homo sapiens, UniProt O43570)
SLC6A3: Sodium-dependent dopamine transporter (SLC6A3, Homo sapiens, UniProt Q01959)
USP51: Ubiquitin carboxyl-terminal hydrolase 51 (USP51, Homo sapiens, UniProt Q70EK9)

| Compound | target | observed | action | method | cell line | tested at | inhibition [%] |
| --- | --- | --- | --- | --- | --- | --- | --- |
| CCc1ccc(N2CCN(CC(O)COc3ccc(C(C)=O)cc3OC)CC2)cc1 (stereo not drawn) | DRD3 | enzyme activity | inhibitor |  |  | 10 µM | 2.9 |
| CCOC(=O)C1CSc2[nH]c(=O)sc2C1c1cn(-c2ccccc2)nc1-c1ccc(C)cc1 (stereo not drawn) | CA12 | enzyme activity | inhibitor | absorbance |  | 10 nM | 11.9 |
| c1ccc(CCCC2CCN(CCCCn3nnnc3C(c3ccccc3)c3ccccc3)CC2)cc1 | SLC6A3 | transporter uptake | inhibitor |  | HEK293 | 1 µM | 63 |
| O=C1NC(=S)C(=Cc2cn(-c3ccccc3)nc2-c2ccc(Br)cc2)S1 | CA12 | enzyme activity | inhibitor | absorbance |  | 0.1 µM | 11.1 |
| O=C(c1ccc(Cl)cc1)N(Cc1ccccc1)C1CCCCC1 | Peroxisome proliferator-activated receptor gamma (PPARG, Homo sapiens, UniProt P37231) | cell-free assay |  |  |  | 10 µM | 14.6 |
| Clc1ccc(C(c2ccc(Cl)cc2)c2nnnn2CCCN2CCC(Cc3ccccc3)CC2)cc1 | SLC6A3 | transporter uptake | inhibitor |  | HEK293 | 1 µM | 90.8 |
| CCN(CC)CCNC(=O)c1c(C)[nH]c(/C=C2\C(=O)Nc3ccc(F)cc32)c1C | Tyrosine-protein kinase Lyn (Lyn, Mus musculus, UniProt P25911) | enzyme activity | inhibitor |  |  | 10 µM | 98 |
| CCOC(=O)C1CSc2[nH]c(=O)sc2C1c1cn(-c2ccccc2)nc1-c1ccc(Cl)cc1 (stereo not drawn) | CA12 | enzyme activity | inhibitor | absorbance |  | 1 µM | 73.2 |
| O=C1CC(c2ccccc2)Oc2ccccc21 (stereo not drawn) | USP51 | enzyme activity | inhibitor |  |  | 5 µM | 0 |
| c1ccc(C2CCN(CCCCn3nnnc3C(c3ccccc3)c3ccccc3)CC2)cc1 | SLC6A3 | transporter uptake | inhibitor |  | HEK293 | 1 µM | 93.9 |
| CCCOC(=O)c1cc(O)c(O)c(O)c1 | USP51 | enzyme activity | inhibitor |  |  | 5 µM | 97 |
| Cc1ccc(-c2nn(-c3ccccc3)cc2C2c3sc(=O)[nH]c3SC3C(=O)N(c4ccccc4)C(=O)C32)cc1 (stereo not drawn) | CA12 | enzyme activity | inhibitor | absorbance |  | 0.1 µM | 33.2 |
| O=c1oc2cc(OCC(O)CN3CCN(c4ccc(F)cc4)CC3)ccc2c2c1CCC2 (stereo not drawn) | DRD3 | enzyme activity | inhibitor |  |  | 10 µM | 0 |
| Clc1ccc(C(c2ccc(Cl)cc2)c2nnnn2CCCN2CCC(CCCc3ccccc3)CC2)cc1 | SLC6A3 | transporter uptake | inhibitor |  | HEK293 | 1 µM | 19.8 |
| O=C(CO)[C@@H](O)[C@H](O)[C@H](O)CO | USP51 | enzyme activity | inhibitor |  |  | 5 µM | 97 |
| CC(O)c1ccc(-c2ccc(CNCCc3ccc(S(N)(=O)=O)cc3)o2)cc1 (stereo not drawn) | DRD3 | enzyme activity | inhibitor |  |  | 10 µM | -9.5 |
| O=C1C[C@@H](c2ccccc2)Oc2cc(O)cc(O)c21 | USP51 | enzyme activity | inhibitor |  |  | 5 µM | 2 |
| NS(=O)(=O)c1ccc(CCNCc2ccc(OCc3cccs3)cc2)cc1 | DRD3 | enzyme activity | inhibitor |  |  | 10 µM | 24.2 |
| CC1(C)[C@@H](O)CC[C@]2(C)[C@H]3C(=O)C=C4[C@@H]5C[C@@](C)(C(=O)O)CC[C@]5(C)CC[C@@]4(C)[C@]3(C)CC[C@@H]12 | USP51 | enzyme activity | inhibitor |  |  | 5 µM | 3 |
| CS(=O)(=O)c1ccc(Nc2ccc3c(c2)OCO3)c([N+](=O)[O-])c1 | Solute carrier family 2, facilitated glucose transporter member 5 (SLC2A5, Homo sapiens, UniProt P22732) | transporter uptake | inhibitor |  | MCF7 | 25 µM | ~90 |
| CCOc1ccc(CNCC(O)c2ccccc2)cc1Br (stereo not drawn) | DRD3 | enzyme activity | inhibitor |  |  | 10 µM | 11.4 |
| O=C(OC[C@H]1O[C@@H](OC(=O)c2cc(O)c(O)c(OC(=O)c3cc(O)c(O)c(O)c3)c2)[C@H](OC(=O)c2cc(O)c(O)c(OC(=O)c3cc(O)c(O)c(O)c3)c2)[C@@H](OC(=O)c2cc(O)c(O)c(OC(=O)c3cc(O)c(O)c(O)c3)c2)[C@@H]1OC(=O)c1cc(O)c(O)c(OC(=O)c2cc(O)c(O)c(O)c2)c1)c1cc(O)c(O)c(OC(=O)c2cc(O)c(O)c(O)c2)c1 | USP51 | enzyme activity | inhibitor |  |  | 5 µM | 100 |
| COc1ccc(CCN2C(=O)CC(N3CCN(c4ccc(Cl)cc4)CC3)C2=O)cc1OC (stereo not drawn) | DRD3 | enzyme activity | inhibitor |  |  | 10 µM | -14.6 |
| O=C1/C(=C2\Nc3ccccc3C2=O)Nc2ccccc21 | USP51 | enzyme activity | inhibitor |  |  | 5 µM | 36 |
